Hits are enriched below; roughly 2% of the tested compounds scored in any of these assays.
Insulin prom inh – TRM-6 insulin promoter activity inhibition | TRM-6 cells (human fetal islet line), insulin promoter-eGFP reporter, imaging; reporter expression induced with tamoxifen | inhibition, % at 2 µM | 0.9% of 130,000 active | AID 1273;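 active = inhibition above the mean plus 3 SD, with well images judged a real hit on visual review, cut at about 60% in these data, passing the limit was not always enough; inconclusive = inhibition over the cutoff but images rejected on review; inactive = inhibition not above the cutoff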
Autophagy mod – alters autophagy in cells | MEF GFP-LC3 puncta imaging; test concentration mostly 10 µM | calls only at 10 µM (by protocol) | 0.98% of 190,000 active | AID 463193;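 active = percentage of spot-positive cells more than 3 SD above its plate mean, without a fluorescence outlier flag or 80% toxicity; inconclusive = no clear call, values can overlap the other calls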;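 note: spot-positive cell cutoff set from DMSO-treated cells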
Insulin prom up – MIN6 insulin promoter up-regulation; z-score at 5 µM; 0.3% of 190,000 active; MIN6 insulin promoter-GFP reporter, high-content imaging; hits give high values;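 active = z-score above 3 at 5 µM with at least 500 cells counted in the well; inconclusive = wells under 500 cells, flagged as cytotoxic or low count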
Dynein transport – dynein cargo transport inhibition; z-score, hits read low; 3617.4 mouse cells, GR-EGFP nuclear translocation imaging; test concentration mostly 20 µM; stimulated with dexamethasone, 1 µM; hits give low values; 0.47% of 220,000 active; AID 1381;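 active = plate z-score of nuclear minus cytoplasmic receptor signal below a set negative limit, without overly bright fluorescence or cell loss, cut at about -3.5 in these data, passing the limit was not always enough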;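 note: z-score of nuclear minus cytoplasmic ring GR-EGFP intensity difference per well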
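Buffer or medium: tet-free medium with charcoal-stripped serum / Also added: dexamethasone agonist, 1.0 µM final, for 30 min / Timing: induction 48 h, compound 1 h, agonist 30 min / Measured by: high-content fluorescence imaging after fixation / Read-out: nuclear-to-cytoplasmic GR-EGFP distribution per well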
HSV augment – increases HSV replication in cells | HSV replication augmentation in cells, fold increase | maximum fold increase | 0.005% of 220,000 active; in the data active = maximum fold increase above about 1.5; inconclusive = no clear call, values can overlap the other calls; tested in PC3 cells
Furin inhibitor – human furin inhibition. purified furin, fluorogenic substrate cleavage. AID 463115. 0.061% of 220,000 active. inhibition, % at 20 µM or 30 µM; in the data active = inhibition above about 25%
Target sequence (P09958 108-714 limits assumed): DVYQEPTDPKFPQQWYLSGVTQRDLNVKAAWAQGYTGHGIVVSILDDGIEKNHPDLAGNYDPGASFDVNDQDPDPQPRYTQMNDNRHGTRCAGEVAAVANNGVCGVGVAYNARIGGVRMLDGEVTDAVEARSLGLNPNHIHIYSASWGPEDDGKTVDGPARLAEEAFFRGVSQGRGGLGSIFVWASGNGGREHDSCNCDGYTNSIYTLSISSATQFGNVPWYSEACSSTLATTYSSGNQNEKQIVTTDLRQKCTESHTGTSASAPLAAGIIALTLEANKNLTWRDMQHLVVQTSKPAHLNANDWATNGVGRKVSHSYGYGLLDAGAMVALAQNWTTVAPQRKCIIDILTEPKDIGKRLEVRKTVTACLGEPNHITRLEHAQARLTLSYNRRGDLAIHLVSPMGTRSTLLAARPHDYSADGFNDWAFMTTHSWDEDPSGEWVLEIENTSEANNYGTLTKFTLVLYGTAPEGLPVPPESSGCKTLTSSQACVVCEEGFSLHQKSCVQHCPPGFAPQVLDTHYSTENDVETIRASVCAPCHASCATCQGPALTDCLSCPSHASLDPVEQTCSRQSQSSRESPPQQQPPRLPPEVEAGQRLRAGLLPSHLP
Dynein confirm – dynein cargo transport inhibition, confirmation; shares compounds with Dynein transport; 3617.4 GR-EGFP nuclear translocation imaging, dexamethasone-induced; calls only at 20 µM; 69% of 1,000 active; AID 463116;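 active = inhibition of receptor movement into the nucleus at or above a set limit in both runs, with normal cell brightness and cell count; inconclusive = limit reached in only one run, brightness and count normal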;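 note: dexamethasone at 1 µM final in well for 30 min; nuclear minus cytoplasmic GR-EGFP mean intensity difference in channel 2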
* hit, by the source's call; i = inactive; u = inconclusive; x = no result given; + = active, no number.

SMILES	Insulin prom inh	Autophagy mod	Insulin prom up	Dynein transport	HSV augment	Furin inhibitor	Dynein confirm
O=c1c(Cl)c(Cl)cnn1-c1ccccc1	-222.6	i	-1.94	-4.62*	i	-17.4	+
Cc1ccc(-c2nnc(Sc3nc4ccccc4o3)c3ccccc23)cc1	x	i	x	-4.14*	i	-5.3	+
C=C1C(=O)[C@@]23[C@H](O)C[C@@H]4C(C)(C)CC[C@H](O)[C@@]4(C)[C@@H]2CC[C@@H]1[C@H]3O	-105.0	i	u	-5.46*	i	-10.9	+
O=S1(=O)CC=C(CSC(=S)NC2CCS(=O)(=O)C2)C1 (stereo not given)	x	i	1.13	-4.8*	i	-18.1	+
CSc1nnc(-c2cc[n+](C)cc2)n1CCO	25.0	i	0.06	-0.0446	x	-15.4	x
CCCCn1c2nc3ccccc3nc2c2c(=O)n(-c3ccccc3)cnc21	0.0	i	-0.74	2.14	i	-4.2	x
CCOC(=O)/C(C#N)=C(C)/C=C1\Sc2ccccc2N1CC	-50.0	i	1.86	0.526	u	-17.4	x
CN(C)c1ccc(/C=C2\N=C(c3ccc(Cl)c([N+](=O)[O-])c3)NC2=O)cc1	x	i	x	-4.53	i	-33.3	+
Oc1cccc(/C=N/Nc2cccc3cccnc23)c1	57.1	i	1.15	0.0184	i	-13.1	x
COc1ccccc1C(C[N+](=O)[O-])c1c(N)n(C)c(=O)n(C)c1=O (stereo not given)	x	x	-0.82	-3.54*	i	-24.6	u
COc1ccc(/C=C/C(=O)CC(O)(c2ccccc2)C(F)(F)F)cc1 (stereo not given)	84.6*	i	-0.69	-3.84*	i	-14.1	+
C=CCOc1ccccc1CN1CCCC(CCC(=O)N(C)CCc2ccccn2)C1 (stereo not given)	x	i	-0.21	-0.745	i	-5.5	x
COc1cccc(/C=C/C(=O)c2cccc([N+](=O)[O-])c2)c1	-52.6	i	-0.49	-4.53*	i	-13.2	+
CCCCCNCC(=O)Nc1cccc(C(=O)Nc2cccc(C(F)(F)F)c2)c1	x	i	-0.56	0.816	i	-30.8	x
CCOc1cc(NC(=O)c2ccccn2)c(OCC)cc1NC(=O)c1ccc(C)cc1	0.0	i	0.16	1.88	i	0.3	x
COc1cccc(CC(=O)N[C@@H](CCSC)c2nc3ccccc3[nH]2)c1	x	i	-0.06	1.31	i	-16.3	x
O=c1c(Cl)c(Cl)cnn1Cc1ccccc1Cl	i	i	u	-3.94*	x	-19.9	+
COc1ccc(C(=O)/C=C/C(=O)N(Cc2ccccc2OC)C(C(=O)NC2CCCCC2)c2ccncc2)c(O)c1 (stereo not given)	-44.4	i	-0.44	-0.505	i	-7.4	x
COc1ccc(C(=O)/C=C/C(=O)N(CC(=O)NC2CCCCC2)Cc2ccccc2)c(O)c1	x	i	u	-4.61*	i	-16.9	+
Cc1ccc(S(=O)(=O)Nc2ccc3c(c2)nc2n3CCN(Cc3ccccc3)C2)cc1	0.0	i	0.61	-3.53*	i	-24.8	i
Cc1ccc(CN(C)C(=O)c2ccc3c(c2)NC(=O)CS3)o1	x	x	0.03	-0.144	i	-10.0	x
Cc1ccc(NC(=S)NCc2ccco2)c(C)c1	x	x	-0.23	0.76	i	-29.8	x
N#Cc1ccc(/C=C/C(=O)c2cccnc2)cc1	x	i	-0.53	-5.05*	i	-23.5	+
CCOc1ccc(C(=O)C(CCC(CN(C)C)C(=O)c2ccc(OCC)cc2)CN(C)C)cc1 (stereo not given)	x	i	u	-4.09*	i	-21.3	i
Cc1ccc(OCCNC(=O)Cc2ccc(F)cc2)cc1	x	i	-0.07	0.361	i	-9.5	x
SMILES	Insulin prom inh	Autophagy mod	Insulin prom up	Dynein transport	HSV augment	Furin inhibitor	Dynein confirm
CCOc1ccc(CN(C)C(=O)CCl)cc1	x	i	0.26	-5.58*	i	-7.9	+
c1ccc(-n2nnnc2Cc2nnnn2-c2ccccc2)cc1	x	i	-0.62	0.452	i	-10.4	x
COC(=O)c1cc(NC(=O)c2ccccc2)c(=O)oc1/C=C/Nc1ccc(Oc2ccccc2)cc1	i	i	x	-7.61	u	-4.8	i
COC(=O)c1cc(NC(=O)c2cccc([N+](=O)[O-])c2C)ccc1Cl	x	i	0.38	-1.79	i	-28.8	x
Nc1ncnc(Sc2ncccn2)c1[N+](=O)[O-]	x	i	-0.27	-5.11*	i	-31.7	u
Cn1cc([N+](=O)[O-])c(C(=O)Nc2cc(Oc3ccccc3)cc([N+](=O)[O-])c2)n1	53.3	i	-0.36	-3.86*	i	-4.7	+
Clc1ncnc2scc(-c3ccc(Br)cc3)c12	41.4	i	0.24	-4.45*	i	2.6	+
COC(=O)c1[nH]c2cc(OC)ccc2c1NC(=O)CCN1CCCC(C)(C)C1	x	i	-0.65	-0.504	i	-22.6	x
CCOc1ccc(C(=O)NCc2ccccc2)cc1Br	-64.5	i	x	0.238	i	-17.9	x
CCCN1C(=O)/C(=C\c2ccncc2)SC1=Nc1ccccc1	17.6	i	-0.46	-4.43*	i	14.3	i
CCC(=O)n1nc(-c2ccc(Cl)cc2)nc1SC	65.8	i	x	-0.576	x	-13.6	x
O=c1oc2ccccc2cc1-c1csc(Nc2nc3ccc(F)cc3s2)n1	-56.0	i	-0.08	-0.13	i	-13.8	x
CCOC(=O)N1CCN(S(=O)(=O)c2ccc(C(=O)Nc3nnc(C4CC4)o3)cc2)CC1	x	i	-0.08	-0.0963	i	-12.7	x
C#CC(=O)N(c1cccc(OC)c1)C(C(=O)NC1CCCC1)c1cccs1 (stereo not given)	x	i	-0.47	-5.3*	i	-2.1	+
C=CCSc1nnc(C)c(/C=C/Nc2ccc(Cl)cc2)n1	x	+	x	-7.75	u	-7.3	+
Clc1ccc(N=c2ssnc2Cl)nc1	7.1	i	2.58	-3.53*	i	-29.2	i
N#CC1=C(N)N(c2ccccc2)C(c2cccc([N+](=O)[O-])c2)C1(C#N)C#N (stereo not given)	-5.4	i	0.35	-3.66*	i	-2.3	+
CN(CCCNC(=O)C1CCCN(S(=O)(=O)c2cnc[nH]2)C1)c1ccccc1 (stereo not given)	x	i	0.17	0.261	i	-19.7	x
CC(=O)Nc1ccc(SC[C@H](c2ccccc2)N2CCN(CCc3ccccc3)CCC2=O)cc1	x	x	x	-4.7*	i	-31.4	i
CC(C)N(Cc1ccccc1)C(=S)Nc1ccccc1F	x	x	x	1.55	i	-4.1	x
CN(CCc1ccccn1)C(=O)CCC1CCCN(C(=O)c2c3c(nn2C)CCCC3)C1 (stereo not given)	x	i	0.02	-0.0667	i	-14.4	x
CCOc1nc(C#N)nc(N2CCCCC2)n1	x	i	-0.01	-3.53*	x	-29.0	+
Cc1ccccc1CS(=O)(=O)c1nnc([C@H](Cc2ccccc2)NC(=O)OC(C)(C)C)o1	78.1*	i	1.42	-5.52*	i	-20.2	+
